ChEMBL document CHEMBL4513216, “Probing the Open Global Health Chemical Diversity Library for Multistage-Active Starting Points for Next-Generation Antimalarials” (ACS Infect Dis, 2020)

Assay: Toxicity liver stage against HepG2, at 10uM
Format: cell-based
Parameters: test concentration 10 uM, cell line HepG2-A16-CD81EGFP
Settings: human, HepG2-A16-CD81EGFP cells; read-out: INHIBITION
Procedure, shortened: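 Uninfected HepG2-A16-CD81EGFP cells, 3 × 10^3 per well, 1536-well, plated on prespotted compound at 10 μM final, parasite-free screening media added to match infected plates; puromycin 10 μM positive, DMSO 0.5% negative; run in parallel with 48 h PbLuc assay at 37 °C, 5% CO2; viability by CellTiter-Glo luminescence, normalized to controls.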

SMILES	cytotoxicity at 10 µM [%]
CCC(C(=O)N(C)C)N1CCC(c2nccn2Cc2cscn2)CC1 (stereo unspecified)	2.86
CC(=O)N1CC2(CCN(Cc3ccc(Cl)cc3)CC2)Cc2ccccc21	14.2
CN(C)CCOCc1cncc2c1CCN(C(=O)c1cscn1)C2	-102
COc1ccc(C2CCCN2C(=O)CCNc2ncccn2)cc1 (stereo unspecified)	-13.9
O=C(CS(=O)(=O)Cc1ccccc1)NC1CCCCNC1=O (stereo unspecified)	-1.46
Cc1c(I)cccc1C(=O)NCc1ncc[nH]1	17.3
O=C(CN1CCCCC1)Nc1cc(C(F)(F)F)ccc1-n1cccc1	5.24
O=C(O)c1nnn(Cc2cccc(C(F)(F)F)c2)c1-c1ccncc1	1.93
CC(C)CN1CCC2(CCN(Cc3nccs3)CC2)C1=O	-5.77
CC(C)(CO)CCCNC(=O)NC1(c2cccc(F)c2)CC1	-4.86
O=C(O)CCc1ccc(S(=O)(=O)Nc2cnn(CC(F)(F)F)c2)cc1	-7.52
CN1CC(=O)N(c2ccccc2)CC12CCN(CCO)C2 (stereo unspecified)	3.16
Cc1ccc(N2CCC3(CC2)CCN(C2CCOCC2)CC3)nn1	5.5
COc1ccsc1C(=O)NCCN1CCOCC1	6.57
CCc1ccccc1C(=O)N1C[C@@H](CN2CCOCC2)[C@@H](CO)C1	-0.125
CN(C)c1ncc(I)c(C2CCCCN2C)n1 (stereo unspecified)	1.74
CCc1nc(CN2CCCN(CC(O)c3ccccc3)CC2)no1 (stereo unspecified)	-14
Cc1cccc2nc(C(=O)N3CCC(Nc4cccnn4)CC3)cn12	-0.77
CCCSCC(=O)Nc1ncn(CC(=O)NCc2ccccc2)n1	19.2
c1cc(-c2nc(CN3CCc4c(ncn4C4CC4)C3)cs2)cs1	-4.25
Cc1nnc(NCc2ccc(Cl)cc2)o1	3.79
O=S1(=O)c2ccccc2C2(CCN(Cc3cccnc3)C2)N1CC1CC1 (stereo unspecified)	-68.7
CCOC(=O)CSc1ccc(-c2nc(CC)no2)cn1	-17.1

SMILES	cytotoxicity at 10 µM [%]
CO[C@@H]1CCN(Cc2ccoc2)C[C@@H]1Cc1ccccc1	16.5
Cc1ccc(-c2nc(C(=O)N(C)C3CCN(C)CC3)cs2)c(C)c1	-7.07
N#Cc1ccccc1CN1C[C@H]2CC[C@@H](C1)N(CC1CCC1)C2=O	0.258
Cc1cccc(CN2CCc3nnc(Cn4cccc4)n3CC2)n1	1.7
CCC(C)N(Cc1sccc1C)C(=O)c1ccc(S(C)(=O)=O)cc1 (stereo unspecified)	6.7
Cc1nc(CNC(=O)NCCC2=CCCC2)oc1C	-1.18
Cc1cc(C(=O)N2CC[C@@]3(O)CCN(S(C)(=O)=O)C[C@H]3C2)c(C)n1C	-8
O=C(NCc1ccc(C(=O)N2CCCC2)cc1)c1cn2c(n1)CNCC2	-10.2
O=C(C1CCCN1c1ncnc2ccsc12)N1CCSCC1 (stereo unspecified)	3
Cc1nc(-c2ccc(S(=O)(=O)N3CCC=C(F)C3)cc2)co1	13.4
c1ccc2sc(CN3CCOC(Cn4cncn4)C3)nc2c1 (stereo unspecified)	-0.489
CCSCc1cccc(NC(=O)N(C)Cc2ncnn2C)c1	-0.477
c1ccc(CN2CCc3ncnc(-c4cccnc4)c3CC2)nc1	-75.7
CC(O)CN1CCN(CCOCC(F)(F)F)CC1 (stereo unspecified)	-3.51
O=C(N1CCOCC1)N1CCCC2(CCCNC2)C1 (stereo unspecified)	0.817
Cc1noc(C2CCN(C(C)c3nc(C(C)(C)C)no3)CC2)n1 (stereo unspecified)	4.13
CC(C)(C)C(=O)CN1CCc2ccccc2NCCC1=O	-104
COC(=O)C(NC(=O)c1ccco1)c1cc(F)ccc1F (stereo unspecified)	-11.5
CC(C)N(C)C(=O)c1ccc(Cl)c(NC(=O)COCC2CC2)c1	6.14
CC(NS(C)(=O)=O)C(=O)N(C)Cc1cnn(-c2ccc(F)cc2)c1 (stereo unspecified)	-7.94
CCOc1nnc(CN2CCC(c3nc4ccccc4[nH]3)CC2)s1	-1.36
CNC(=O)CNC(=O)Nc1cc(-c2ccccc2)ns1	22
Cc1cn2c(CN(C)C(=O)c3cnc(N)c(Cl)c3)c(C)nc2s1	-8.46
